Measured values published in ChEMBL document CHEMBL5316292 (J Med Chem, 2023).

What was measured:
[1] = Cytotoxicity against HFF cells assessed as reduction in cell viability measured after 72 hrs by MTS assay; format: toxicity, cell-based; settings: human
How it was run: (§1)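 MTS viability assay run in triplicate wells. Serial dilutions in DMSO were given, with DMSO as negative control and doxorubicin as positive control, and incubated 72 h. MTS reagent was added for 2 h and absorbance read at 490 nm. % cytotoxicity = (A_medium − A_treatment)/A_medium × 100. EC50 ± SD was taken from dose-response curves of at least three independent experiments.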

LNCaP = experiment: Antiproliferative activity against androgen-sensitive human LNCaP cells assessed as reduction in cell viability measured after 72 hrs by MTS assay; format: functional, cell-based; how it was run: as §1
[2] = biological target: T1, Bromodomain-containing protein 4 (Homo sapiens, UniProt O60885); experiment: Inhibition of BRD4-BD1 (unknown origin) by fluorescence polarization assay
How it was run: (§2)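 FP competition assay using the fluorescein-labeled PCC conjugate (4 nM) as tracer. Recombinant His-tagged BRD bromodomain (20–400 nM) in 50 mM HEPES pH 7.4, 150 mM NaCl, 0.5 mM TCEP, 0.05% Tween-20. DMSO-matched serial dilutions were added and the plate incubated. Read at ex 485/em 535 nm, with G-factor zeroed on tracer alone. Triplicate data were curve-fitted, error SEM.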

[3] = biological target: T2, Bromodomain-containing protein 3 (Homo sapiens, UniProt Q15059); experiment: Inhibition of BRD3-BD2 (unknown origin) by fluorescence polarization assay; how it was run: as §2
T2 sequence (Q15059 whole entry): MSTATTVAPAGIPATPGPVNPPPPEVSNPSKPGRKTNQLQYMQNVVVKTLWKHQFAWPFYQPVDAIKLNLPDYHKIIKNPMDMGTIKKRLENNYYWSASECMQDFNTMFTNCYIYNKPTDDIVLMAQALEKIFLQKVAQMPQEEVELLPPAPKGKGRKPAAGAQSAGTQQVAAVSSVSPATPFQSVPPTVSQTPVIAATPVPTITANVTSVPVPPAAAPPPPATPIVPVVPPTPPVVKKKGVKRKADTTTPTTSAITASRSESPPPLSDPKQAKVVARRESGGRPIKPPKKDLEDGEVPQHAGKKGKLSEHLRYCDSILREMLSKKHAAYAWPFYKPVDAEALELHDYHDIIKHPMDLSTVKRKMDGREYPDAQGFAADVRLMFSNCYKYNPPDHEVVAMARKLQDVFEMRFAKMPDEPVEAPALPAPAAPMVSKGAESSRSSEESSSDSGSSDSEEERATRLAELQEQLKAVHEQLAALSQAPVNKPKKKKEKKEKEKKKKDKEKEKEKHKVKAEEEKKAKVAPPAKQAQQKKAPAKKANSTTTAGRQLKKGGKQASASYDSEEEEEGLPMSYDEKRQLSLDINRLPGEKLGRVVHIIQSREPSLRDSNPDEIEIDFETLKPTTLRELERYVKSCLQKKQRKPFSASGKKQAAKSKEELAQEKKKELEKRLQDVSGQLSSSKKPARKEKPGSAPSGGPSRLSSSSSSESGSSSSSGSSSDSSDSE

[4] = biological target: T2, Bromodomain-containing protein 3; experiment: Inhibition of BRD3-BD1 (unknown origin) by fluorescence polarization assay; how it was run: as §2
PC-3 [5] = experiment: Antiproliferative activity against androgen-insensitive human PC-3 cells assessed as reduction in cell viability measured after 72 hrs by MTS assay; format: functional, cell-based; settings: PC-3, 72 h; how it was run: as §1
[6] = biological target: T1, Bromodomain-containing protein 4; experiment: Inhibition of BRD4-BD2 (unknown origin) by fluorescence polarization assay; how it was run: as §2
[7] = Cytotoxicity against human WI-38 cells assessed as reduction in cell viability measured after 72 hrs by MTS assay; format: toxicity, cell-based; how it was run: as §1
[8] = Antiproliferative activity against human Androgen-resistant 22Rv1 cells assessed as reduction in cell viability measured after 72 hrs by MTS assay; format: functional, cell-based; settings: 22Rv1, 72 h; how it was run: as §1
DU-145 = experiment: Antiproliferative activity against AR-negative human DU-145 cells assessed as reduction in cell viability measured after 72 hrs by MTS assay; settings: DU-145, 72 h
PC-3 [9] = experiment: Cytotoxicity against human PC-3 cells assessed as reduction in cell viability measured after 5 days by Cell-Titer glo assay; format: functional, cell-based; settings: PC-3, 120 h
VCaP = experiment: Antiproliferative activity against AR-positive human VCaP cells assessed as reduction in cell viability measured after 72 hrs by MTS assay; format: functional, cell-based
How it was run: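 VCaP cells in 96-well plates, compound serially diluted in DMSO and run in triplicate wells for 72 h. MTS reagent added for 2 h, absorbance read at 490 nm. % cytotoxicity = (A_medium − A_treatment)/A_medium × 100. EC50 and SD taken from dose-response curves, at least three independent experiments.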

Row | EC50 (LNCaP) [nM] | IC50 [2] [nM] | IC50 [3] [nM] | IC50 [4] [nM] | EC50 (PC-3 [5]) [nM] | IC50 [6] [nM] | EC50 (DU-145) [nM] | SMILES | EC50 at 72 h [1] [nM] | EC50 at 72 h [7] [nM] | EC50 [8] [nM] | EC50 (PC-3 [9]) [nM] | EC50 (VCaP) [nM]
1 | 130 | 19.3 | 15800 | 18 | 130 | 3920 |  | CC(=O)OC[C@]12CC[C@H]3[C@@H](CC=C4CC=CC(=O)[C@@]43C)[C@]1(O)CC[C@@]2(O)[C@@](C)(O)[C@H]1CC(C)=C(C)C(=O)O1 | > 3000 |  | 70 |  | 
2 | 1050 | > 20000 | > 20000 | > 20000 | 899 | > 20000 | > 2000 | CC(=O)OC[C@]12CC[C@H]3[C@@H](C[C@H]4O[C@]45CC=CC(=O)[C@]35C)[C@]1(O)CC[C@@]2(O)[C@@](C)(O)[C@H]1C[C@H](C)[C@H](C)C(=O)O1 | > 2000 |  | 1130 |  | 

The next lines start with the compound.

Row | SMILES | EC50 (LNCaP) [nM] | IC50 [2] [nM] | IC50 [3] [nM] | IC50 [4] [nM] | EC50 (PC-3 [5]) [nM] | IC50 [6] [nM] | EC50 (DU-145) [nM] | EC50 at 72 h [1] [nM] | EC50 at 72 h [7] [nM] | EC50 [8] [nM] | EC50 (PC-3 [9]) [nM] | EC50 (VCaP) [nM]
3 | CC(=O)OC[C@]12CC[C@H]3[C@@H](C[C@@H]4O[C@@]45CC=CC(=O)[C@]35C)[C@]1(O)CC[C@@]2(O)[C@@](C)(O)[C@H]1CC(C)=C(C)C(=O)O1 | 320 | 31.2 | 4260 | 89.7 | 1200 | 10800 |  | > 12000 |  |  |  | 
4 | CC(=O)OC[C@]12CC[C@H]3[C@@H](C[C@H]4O[C@]45CC=CC(=O)[C@]35C)[C@]1(O)[C@@H](OC(C)=O)C[C@@]2(O)[C@@](C)(O)[C@H]1CC(C)=C(C)C(=O)O1 | 1200 | 47.6 | 6000 | 210 | 180 | 14800 |  |  | > 5000 |  |  | 
5 | CC(=O)OC[C@]12CC[C@H]3[C@@H](C[C@H]4O[C@]45CCCC(=O)[C@]35C)[C@]1(O)CC[C@@]2(O)[C@@](C)(O)[C@H]1C[C@@H](C)[C@@H](C)C(=O)O1 | > 2000 | 3870 | > 20000 | > 20000 | > 2000 | 1830 | > 2000 | > 2000 |  | > 2000 |  | 
6 | CC(=O)OC[C@]12CC[C@H]3[C@@H](CC=C4C=CCC(=O)[C@@]43C)[C@]1(O)CC[C@@]2(O)[C@@](C)(O)[C@H]1CC(C)=C(C)C(=O)O1 | 1100 | 909 | 131 | 262 | 3100 | 294 |  | > 3000 |  |  |  | 
7 | Cc1sc2c(c1C)C(c1ccc(Cl)cc1)=N[C@@H](CC(=O)NCCCCNC(=O)COc1cccc3c1C(=O)N(C1CCC(=O)NC1=O)C3=O)c1nnc(C)n1-2 (some centres not stated) |  |  |  |  |  |  |  |  |  |  | 50 | 
8 | CC1=C(CO)C[C@H]([C@](C)(O)[C@]2(O)CC[C@@]3(O)[C@@H]4C[C@H]5O[C@]56CC=CC(=O)[C@]6(C)[C@H]4CC[C@]23C)OC1=O | 2780 | 281 | > 20000 | 736 | 2900 | > 20000 | > 5000 |  | > 5000 |  |  | 1110
